Source: ChEMBL document CHEMBL1275441, “Effect of impaired renal function on the pharmacokinetics of tomopenem (RO4908463/CS-023), a novel carbapenem” (Antimicrob Agents Chemother, 2008)

What was measured:
Type in all cases: ADME, organism-based
[1] = test system: Homo sapiens; test: Drug metabolism in human with creatinine clearance of =< 30 ml/min assessed as RO4957463 apparent half life at 1500 mg, iv administered as single dose; settings: in vivo
Procedure, shortened: (§1)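 Single 1,500 mg i.v. infusion over 60 min, eight subjects per renal-function group (creatinine clearance by Cockcroft-Gault at screening). Blood was sampled predose and at 1–48 h, and the plasma was stabilized 1:1 with 0.5 M MOPS pH 6.0, kept from light and frozen at −70°C. Parent and metabolite were measured by a validated bioanalytical method. Noncompartmental analysis: t1/2 = ln2/λz from ≥3 terminal points, Cmax/Tmax from raw data, ratio = AUC∞ metabolite/parent.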

[2] = test system: Homo sapiens; test: Drug metabolism in human with creatinine clearance of 30-49 ml/min assessed as RO4957463 AUC (infinity) at 1500 mg, iv administered as single dose measured after 60 mins; design: dose 1500 mg, route intravenous, time infinity; settings: in vivo, 1 h; procedure, shortened: as §1
[3] = test system: Homo sapiens; test: Drug metabolism in human with creatinine clearance of =< 30 ml/min assessed as RO4957463 AUC (infinity) at 1500 mg, iv administered as single dose measured after 60 mins; design: dose 1500 mg, time infinity, route intravenous; settings: in vivo, 1 h; procedure, shortened: as §1
[4] = test system: Homo sapiens; test: Ratio of RO4957463 AUC (infinity) to compound AUC (infinity) in human with creatinine clearance of => 80 ml/min at 1500 mg, iv administered as single dose measured after 60 mins; settings: in vivo, 1 h; procedure, shortened: as §1
[5] = test system: Homo sapiens; test: Ratio of RO4957463 AUC (infinity) to compound AUC (infinity) in human with creatinine clearance of 50-79 ml/min at 1500 mg, iv administered as single dose measured after 60 mins; settings: in vivo, 1 h; procedure, shortened: as §1
[6] = test system: Homo sapiens; test: Ratio of RO4957463 AUC (infinity) to compound AUC (infinity)) in human with creatinine clearance of =< 30 ml/min at 1500 mg, iv administered as single dose measured after 60 mins; settings: in vivo, 1 h; procedure, shortened: as §1
[7] = test system: Homo sapiens; test: Drug excretion in human with creatinine clearance of => 80 ml/min at 1500 mg, iv administered as single dose after 24 hrs; settings: in vivo
Procedure, shortened: (§2)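 After a single 1,500 mg i.v. infusion over 60 min, urine was collected 0–6, 6–12 and 12–24 h post-dose, with volume and pH recorded. Aliquots were mixed 1:1 with 0.5 M MOPS, protected from light and frozen at −70°C. Parent and metabolite were assayed by a validated method. CLR = Ae24/plasma AUC24. n = 8 per group, mean ± SD.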

[8] = test system: Homo sapiens; test: Drug excretion in human with creatinine clearance of 30-49 ml/min at 1500 mg, iv administered as single dose after 24 hrs; settings: in vivo; procedure, shortened: as §2
[9] = Dose normalized excretion in human with creatinine clearance of => 80 ml/min at 1500 mg, iv administered as single dose after 24 hrs; settings: in vivo, read-out: Activity; procedure, shortened: as §2
[10] = Dose normalized excretion in human with creatinine clearance of 50-79 ml/min at 1500 mg, iv administered as single dose after 24 hrs; settings: in vivo, read-out: Activity; procedure, shortened: as §2
[11] = Dose normalized excretion in human with creatinine clearance of =< 30 ml/min at 1500 mg, iv administered as single dose after 24 hrs; settings: in vivo, read-out: Activity; procedure, shortened: as §2
[12] = Total clearance in healthy human at 700 mg, iv administered as single dose; settings: in vivo
[13] = Volume of distribution in healthy human at 700 mg, iv administered as single dose; settings: in vivo
[14] = Cmax in human with creatinine clearance of 50-79 ml/min at 1500 mg, iv administered as single dose measured after 60 mins; design: dose 1500 mg, route intravenous; settings: in vivo; procedure, shortened: as §1
[15] = Cmax in human with creatinine clearance of => 80 ml/min at 1500 mg, iv administered as single dose measured after 60 mins; design: dose 1500 mg, route intravenous; settings: in vivo; procedure, shortened: as §1
[16] = Cmax in human with creatinine clearance of 30-49 ml/min at 1500 mg, iv administered as single dose measured after 60 mins; design: dose 1500 mg, route intravenous; settings: in vivo; procedure, shortened: as §1
[17] = Tmax in human with creatinine clearance of =< 30 ml/min at 1500 mg, iv administered as single dose; settings: in vivo
Procedure, shortened: (§3)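 Eight subjects per CL_CR group (Cockcroft-Gault) received 1,500 mg i.v. over 60 min. Plasma was sampled predose and from 1 to 48 h, mixed with equal-volume 0.5 M MOPS pH 6.0, frozen at −70°C light-protected, and assayed by a validated method. Parameters were derived noncompartmentally from actual times, with T_max taken from raw data as a median and CL/V_ss as means ± SD.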

[18] = Apparent half-life in human with creatinine clearance of => 80 ml/min at 1500 mg, iv administered as single dose; settings: in vivo; procedure, shortened: as §1
[19] = Apparent half-life in human with creatinine clearance of 50-79 ml/min at 1500 mg, iv administered as single dose; settings: in vivo; procedure, shortened: as §1
[20] = Apparent half-life in human with creatinine clearance of 30-49 ml/min at 1500 mg, iv administered as single dose; settings: in vivo; procedure, shortened: as §1
[21] = Apparent half-life in human with creatinine clearance of =< 30 ml/min at 1500 mg, iv administered as single dose; settings: in vivo; procedure, shortened: as §1
[22] = AUC (infinity) in human with creatinine clearance of => 80 ml/min at 1500 mg, iv administered as single dose measured after 60 mins; design: dose 1500 mg, time infinity, route intravenous; settings: plasma; procedure, shortened: as §1
[23] = AUC (infinity) in human with creatinine clearance of 50-79 ml/min at 1500 mg, iv administered as single dose measured after 60 mins; design: dose 1500 mg, route intravenous, time infinity; settings: plasma; procedure, shortened: as §1
[24] = AUC (infinity) in human with creatinine clearance of 30-49 ml/min at 1500 mg, iv administered as single dose measured after 60 mins; design: dose 1500 mg, route intravenous, time infinity; settings: plasma; procedure, shortened: as §1
[25] = AUC (infinity) in human with creatinine clearance of =< 30 ml/min at 1500 mg, iv administered as single dose measured after 60 mins; design: dose 1500 mg, time infinity, route intravenous; settings: plasma; procedure, shortened: as §1
[26] = Volume of distribution at steady state in human with creatinine clearance of 30-49 ml/min at 1500 mg, iv administered as single dose measured after 60 mins; settings: in vivo, read-out: Vdss; procedure, shortened: as §3
[27] = Total clearance in human with creatinine clearance of => 80 ml/min at 1500 mg, iv administered as single dose measured after 60 mins; settings: in vivo; procedure, shortened: as §3
[28] = Total clearance in human with creatinine clearance of 50-79 ml/min at 1500 mg, iv administered as single dose measured after 60 mins; settings: in vivo; procedure, shortened: as §3
[29] = Total clearance in human with creatinine clearance of 30-49 ml/min at 1500 mg, iv administered as single dose measured after 60 mins; settings: in vivo; procedure, shortened: as §3
[30] = Total clearance in human with creatinine clearance of =< 30 ml/min at 1500 mg, iv administered as single dose after 60 mins after 60 mins; settings: in vivo; procedure, shortened: as §3
[31] = test system: Homo sapiens; test: Drug metabolism in human with creatinine clearance of => 80 ml/min assessed as RO4957463 Cmax at 1500 mg, iv administered as single dose measured after 60 mins; design: dose 1500 mg, route intravenous; settings: in vivo, 1 h; procedure, shortened: as §1
[32] = test system: Homo sapiens; test: Drug metabolism in human with creatinine clearance of =< 30 ml/min assessed as RO4957463 Cmax at 1500 mg, iv administered as single dose measured after 60 mins; design: dose 1500 mg, route intravenous; settings: in vivo, 1 h; procedure, shortened: as §1
[33] = test system: Homo sapiens; test: Drug metabolism in human with creatinine clearance of => 80 ml/min assessed as RO4957463 Tmax at 1500 mg, iv administered as single dose; settings: in vivo; procedure, shortened: as §1
[34] = test system: Homo sapiens; test: Drug metabolism in human with creatinine clearance of 30-49 ml/min assessed as RO4957463 Tmax at 1500 mg, iv administered as single dose; settings: in vivo; procedure, shortened: as §1

- t1/2 [1]: 25.3 h
- AUC [2]: 115 µg·h/mL
- AUC [3]: 490 µg·h/mL
- Ratio [4]: 0.1
- Ratio [5]: 0.12
- Ratio [6]: 0.49
- Activity [7]: 862 mg
- Activity [8]: 939 mg
- dose excreted at 24 h [9]: 57.4%
- dose excreted at 24 h [10]: 72.6%
- dose excreted at 24 h [11]: 41.2%
- clearance [12]: 135 mL/min
- Vd [13]: 17 L
- Cmax [14]: 106 µg/mL
- Cmax [15]: 81.4 µg/mL
- Cmax [16]: 100 µg/mL
- Tmax [17]: 1.02 h
- half-life [18]: 2.23 h
- half-life [19]: 3 h
- half-life [20]: 4.59 h
- half-life [21]: 7.94 h
- AUC(0-inf) [22]: 191 µg·h/mL
- AUC(0-inf) [23]: 304 µg·h/mL
- AUC(0-inf) [24]: 517 µg·h/mL
- AUC(0-inf) [25]: 1040 µg·h/mL
- Vd [26]: 17.2 L
- clearance [27]: 135 mL/min
- clearance [28]: 84.7 mL/min
- clearance [29]: 51 mL/min
- clearance [30]: 25.3 mL/min
- Cmax [31]: 3.51 µg/mL
- Cmax [32]: 9.63 µg/mL
- Tmax [33]: 1.01 h
- Tmax [34]: 5 h
SMILES: C[C@@H](O)[C@H]1C(=O)N2C(C(=O)O)=C(S[C@H]3C[C@@H](C(=O)N4CC[C@H](NC(=O)CNC(=N)N)C4)N(C)C3)[C@H](C)[C@H]12 [TOMOPENEM]
